# ChEMBL document CHEMBL1149822, “Synthesis, antimicrobial and anti-inflammatory activities of some 1,2,4-triazolo[3,4-b][1,3,4]thiadiazoles and 1,2,4-triazolo[3,4-b][1,3,4]thiadiazines bearing trichlorophenyl moiety” (2008)
# Tests used:
# Assay type in all cases: functional
# Pseudomonas aeruginosa [1] = experiment: Antibacterial activity against Pseudomonas aeruginosa ATTC 27853 at 12 ug/ml after 3 to 4 days; settings: ATCC27853, read-out: IZ
# Summary of the method: (§1)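 Agar well diffusion. Plates were seeded with a bacterial suspension, the excess was decanted and plates were dried at 37 °C for 1 h. Wells were punched and compounds in DMSO were added, with DMSO wells as control. Plates were run in triplicate at 37 °C for 3–4 days and zones of inhibition were scored.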
# [2] = test system: Trichophyton mentagrophytes; experiment: Antifungal activity against Trichophyton mentagrophytes at […] ug/ml after 3 to 4 days; settings: read-out: IZ
# Aspergillus flavus [3] = experiment: Antifungal activity against Aspergillus flavus NCIM 524 at […] ug/ml after 3 to 4 days; settings: read-out: IZ
# Klebsiella pneumoniae [4] = experiment: microbe, parasite or virus in culture; settings: read-out: IZ
# Escherichia coli [5] = experiment: microbe, parasite or virus in culture; settings: ATCC25922, read-out: IZ
# Talaromyces marneffei [6] = experiment: Antifungal activity against Penicillium marneffei at […] ug/ml after 3 to 4 days; settings: read-out: IZ
# Aspergillus fumigatus [7] = experiment: Antifungal activity against Aspergillus fumigatus NCIM 902 by serial plate dilution method
# [8] = test system: Trichophyton mentagrophytes; experiment: Antifungal activity against Trichophyton mentagrophytes by serial plate dilution method
# Klebsiella pneumoniae [9] = experiment: Antibacterial activity against Klebsiella pneumoniae after 16 to 18 hrs by serial plate dilution method
# Summary of the method: (§2)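 Serial dilutions were made in Mueller-Hinton broth in tubes, adjusted to […] with phosphate buffer, and inoculated with a standardized bacterial suspension. Tubes were incubated at 37 °C for 16–18 h. MIC was taken as the lowest concentration with no visible growth.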
# Staphylococcus aureus [10] = experiment: Antibacterial activity against Staphylococcus aureus ATTC 25923 at […] ug/ml after 3 to 4 days; settings: read-out: IZ
# Aspergillus fumigatus [11] = experiment: Antifungal activity against Aspergillus fumigatus NCIM 902 at […] ug/ml after 3 to 4 days; settings: read-out: IZ
# Staphylococcus aureus [12] = experiment: Antibacterial activity against Staphylococcus aureus ATTC 25923 after 16 to 18 hrs by serial plate dilution method; summary of the method: as §2
# Pseudomonas aeruginosa [13] = experiment: Antibacterial activity against Pseudomonas aeruginosa ATTC 27853 after 16 to 18 hrs by serial plate dilution method; settings: ATCC27853; summary of the method: as §2
# Rattus norvegicus = experiment: Antiinflammatory activity against carrageenan-induced paw oedema in albino rat at 50 mg/kg, po relative to control
# Summary of the method: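 Albino rats of 180–250 g were fasted 18 h and placed in groups of six. Samples were suspended in 2% w/v acacia mucilage, and the vehicle group served as control. 30 min after dosing, carrageenan (1 mg mL⁻¹, 0.1 mL) was injected subcutaneously into the right hind paw. Paw volume was measured immediately and at 3 h, and % oedema inhibition was calculated versus vehicle controls.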
# Talaromyces marneffei [14] = experiment: Antifungal activity against Penicillium marneffei by serial plate dilution method
# Summary of the method: (§3)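 Agar of peptone 1 g, D-glucose 4 g and agar 2 g per 100 mL water, pH 5.7, was lawned with a fungal spore suspension in normal saline. The excess was decanted and plates were dried at 37 °C for 1 h. Wells were punched and compounds in DMSO were added, with a DMSO control. Plates were run in triplicate at 37 °C for 3–4 days, and the inhibition zone diameter was measured.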
# Aspergillus flavus [15] = experiment: Antifungal activity against Aspergillus flavus NCIM 524 by serial plate dilution method; summary of the method: as §3
# Escherichia coli [16] = experiment: Antibacterial activity against Escherichia coli ATTC 25922 after 16 to 18 hrs by serial plate dilution method; settings: ATCC25922; summary of the method: as §2
# Pseudomonas aeruginosa [17] = experiment: microbe, parasite or virus in culture; settings: ATCC27853, read-out: IZ
# Aspergillus fumigatus [18] = experiment: Antifungal activity against Aspergillus fumigatus NCIM 902 at 12 ug/ml after 3 to 4 days; settings: read-out: IZ; summary of the method: as §3
# Talaromyces marneffei [19] = experiment: Antifungal activity against Penicillium marneffei at 12 ug/ml after 3 to 4 days; settings: read-out: IZ; summary of the method: as §3
# Klebsiella pneumoniae [20] = experiment: Antibacterial activity against Klebsiella pneumoniae at 12 ug/ml after 3 to 4 days; settings: read-out: IZ; summary of the method: as §1
# Aspergillus flavus [21] = experiment: Antifungal activity against Aspergillus flavus NCIM 524 at 12 ug/ml after 3 to 4 days; settings: read-out: IZ; summary of the method: as §3
# [22] = test system: Trichophyton mentagrophytes; experiment: Antifungal activity against Trichophyton mentagrophytes at 12 ug/ml after 3 to 4 days; settings: read-out: IZ; summary of the method: as §3
# Staphylococcus aureus [23] = experiment: Antibacterial activity against Staphylococcus aureus ATTC 25923 at 12 ug/ml after 3 to 4 days; settings: read-out: IZ; summary of the method: as §1
# Escherichia coli [24] = experiment: Antibacterial activity against Escherichia coli ATTC 25922 at 12 ug/ml after 3 to 4 days; settings: ATCC25922, read-out: IZ; summary of the method: as §1
Structure (SMILES),zone of inhibition at 6.25 µg/mL [2] [mm],zone of inhibition at 6.25 µg/mL (Aspergillus flavus [3]) [mm],zone of inhibition at 6.25 µg/mL (Klebsiella pneumoniae [4]) [mm],zone of inhibition at 6.25 µg/mL (Escherichia coli [5]) [mm],zone of inhibition at 6.25 µg/mL (Talaromyces marneffei [6]) [mm],MIC (Aspergillus fumigatus [7]) [µg/mL],MIC [8] [µg/mL],MIC (Klebsiella pneumoniae [9]) [µg/mL],zone of inhibition at 6.25 µg/mL (Staphylococcus aureus [10]) [mm],zone of inhibition at 6.25 µg/mL (Aspergillus fumigatus [11]) [mm],MIC (Staphylococcus aureus [12]) [µg/mL],MIC (Pseudomonas aeruginosa [13]) [µg/mL],inhibition in vivo at 50 mg/kg (Rattus norvegicus) [%],MIC (Talaromyces marneffei [14]) [µg/mL],MIC (Aspergillus flavus [15]) [µg/mL],MIC (Escherichia coli [16]) [µg/mL],zone of inhibition at 6.25 µg/mL (Pseudomonas aeruginosa [17]) [mm],other results
Clc1cc(Cl)c(Cl)c(-c2nnc3sc(-c4cccc5ncccc45)nn23)c1,16,16,16,16,16,6.25,6.25,6.25,16,16,6.25,12,9.67,6.25,6.25,6.25,–,zone of inhibition at 12 µg/mL (Pseudomonas aeruginosa [1]): 11 mm
Clc1cc(Cl)c(Cl)c(-c2nnc3sc(-c4ccccc4)nn23)c1,16,16,–,16,–,12,6.25,12,16,–,6.25,6.25,16.1,12,6.25,6.25,16,zone of inhibition at 12 µg/mL (Aspergillus fumigatus [18]): 11 mm; zone of inhibition at 12 µg/mL (Talaromyces marneffei [19]): 11 mm; zone of inhibition at 12 µg/mL (Klebsiella pneumoniae [20]): 11 mm
Clc1cc(Cl)c(Cl)c(-c2nnc3sc(-c4ccncc4Br)nn23)c1,16,16,16,16,16,6.25,6.25,6.25,16,16,6.25,6.25,19.4,6.25,6.25,6.25,16,–
NC(=O)c1cc(C2=Nn3c(nnc3-c3cc(Cl)cc(Cl)c3Cl)SC2)ccc1O,16,16,16,16,16,6.25,6.25,6.25,16,16,6.25,6.25,–,6.25,6.25,6.25,16,–
CSc1ccc(C2=Nn3c(nnc3-c3cc(Cl)cc(Cl)c3Cl)SC2)cc1,16,16,16,16,16,6.25,6.25,6.25,16,16,6.25,6.25,9.67,6.25,6.25,6.25,16,–
COc1ccc(C2=Nn3c(nnc3-c3cc(Cl)cc(Cl)c3Cl)SC2)cc1,16,16,16,16,16,6.25,6.25,6.25,16,16,6.25,6.25,19.4,6.25,6.25,6.25,16,–
Clc1ccc(C2=Nn3c(nnc3-c3cc(Cl)cc(Cl)c3Cl)SC2)cc1,16,16,16,16,16,6.25,6.25,6.25,16,16,6.25,6.25,30.6,6.25,6.25,6.25,16,–
Cc1ccc(-c2nn3c(-c4cc(Cl)cc(Cl)c4Cl)nnc3s2)cc1,–,–,16,–,16,6.25,12,6.25,–,16,12,6.25,22.6,6.25,12,12,16,zone of inhibition at 12 µg/mL (Aspergillus flavus [21]): 11 mm; zone of inhibition at 12 µg/mL [22]: 11 mm; zone of inhibition at 12 µg/mL (Staphylococcus aureus [23]): 11 mm; zone of inhibition at 12 µg/mL (Escherichia coli [24]): 11 mm
Clc1cc(Cl)cc(-c2nn3c(-c4cc(Cl)cc(Cl)c4Cl)nnc3s2)c1,16,16,16,16,16,6.25,6.25,6.25,16,16,6.25,6.25,–,6.25,6.25,6.25,16,–
Clc1cc(Cl)c(Cl)c(-c2nnc3sc(COc4ccccc4)nn23)c1,–,–,16,16,16,6.25,12,6.25,16,16,6.25,6.25,–,6.25,12,6.25,16,zone of inhibition at 12 µg/mL (Aspergillus flavus [21]): 11 mm; zone of inhibition at 12 µg/mL [22]: 11 mm
Cc1ccc(C2=Nn3c(nnc3-c3cc(Cl)cc(Cl)c3Cl)SC2)cc1,16,16,–,16,16,6.25,6.25,12,16,16,6.25,12,19.4,6.25,6.25,6.25,–,zone of inhibition at 12 µg/mL (Pseudomonas aeruginosa [1]): 11 mm; zone of inhibition at 12 µg/mL (Klebsiella pneumoniae [20]): 11 mm
Clc1cc(Cl)c(Cl)c(-c2nnc3sc(-c4ccncc4)nn23)c1,16,16,16,16,16,6.25,6.25,6.25,16,16,6.25,6.25,11.3,6.25,6.25,6.25,16,–
Clc1cc(Cl)c(Cl)c(-c2nnc3n2N=C(c2ccccc2)CS3)c1,–,–,16,–,–,6.25,12,6.25,–,16,12,6.25,–,12,12,12,16,zone of inhibition at 12 µg/mL (Aspergillus flavus [21]): 11 mm; zone of inhibition at 12 µg/mL [22]: 11 mm; zone of inhibition at 12 µg/mL (Staphylococcus aureus [23]): 11 mm; zone of inhibition at 12 µg/mL (Talaromyces marneffei [19]): 11 mm; zone of inhibition at 12 µg/mL (Escherichia coli [24]): 11 mm
